Measurements collected from several papers.
Lines come from different studies, so protocols differ. pEC50, pKd, pKi: −log10 of the molar value.
ADORA2B: Adenosine receptor A2b (ADORA2B, Homo sapiens, UniProt P29275)
Melanocortin receptor 3: Melanocortin receptor 3 (Mus musculus, UniProt P33033)
BRD2 BD2: Bromodomain-containing protein 2, BD2 (BRD2, Homo sapiens, UniProt P25440)
PBRM1 bromodomain: Protein polybromo-1, bromodomain (PBRM1, Homo sapiens, UniProt Q86U86)

For `CCCCCN1CCCn2c1nc1c2c(=O)n(C)c(=O)n1C`, the pKi was < 5.00 (ADORA2B; ligand displacement; radioligand; cell membranes).
For `N=C(N)NCCC[C@H](NC(=O)[C@H](CC(=O)O)NC(=O)[C@H](Cc1c[nH]c2ccccc12)NC(=O)[C@@H](N)CCCNC(=N)N)C(=O)N[C@@H](Cc1ccccc1)C(=O)NCC(=O)O`, the pEC50 was < 4.00 (Melanocortin receptor 3; reporter gene; agonist).
With `CC(=O)N[C@H](C(=O)N1C[C@H](O)C[C@H]1C(=O)NCc1ccc(-c2scnc2C)cc1)C(C)(C)SCCCCCCNC(=O)C[C@@H]1N=C(c2ccc(Cl)cc2)c2c(sc(C)c2C)-n2c(C)nnc21` the pKd was 7.03 (BRD2 BD2; binding; ITC).
`N=C(N)NCCC[C@H](NC(=O)[C@@H](N)CC(=O)O)C(=O)N[C@@H](Cc1ccccc1)C(=O)NCC(=O)O` gave a pEC50 of < 4.00 (Melanocortin receptor 3; reporter gene; agonist).
`CCCCN1CCCn2c1nc1c2c(=O)n(CCC)c(=O)n1CCC` gave a pKi of 5.88 (ADORA2B; ligand displacement; radioligand; cell membranes).
For `Cc1ncsc1-c1ccc(CNC(=O)[C@@H]2C[C@H](O)CN2C(=O)[C@@H](NC(=O)C2(F)CC2)C(C)(C)C)c(OCCOc2ccc(CN3CCN(c4cc(-c5ccccc5O)nnc4N)CC3)cc2)c1`, the pKd was 6.21 (PBRM1 bromodomain; binding; SPR).
For `N=C(N)NCCC[C@H](NC(=O)[C@@H](N)CC(=O)O)C(=O)N[C@@H](Cc1ccccc1)C(=O)O`, the pEC50 was < 4.00 (Melanocortin receptor 3; reporter gene; agonist).
`Cc1cc2ccccc2n1CCNC(=O)c1ccc(N2CCCCC2)cc1` gave a Kb of ~10 nM (Prostaglandin E2 receptor EP2 subtype (PTGER2, Homo sapiens, UniProt P43116); cAMP; antagonist; TR-FRET).
`Cc1ncsc1-c1ccc(CNC(=O)[C@@H]2C[C@@H](O)CN2C(=O)[C@@H](NC(=O)C2(F)CC2)C(C)(C)C)c(OCCOCCOCCN2CCN(c3cc(-c4ccccc4O)nnc3N)CC2)c1` gave a pKd of 5.57 (PBRM1 bromodomain; binding; SPR).
`COCCOc1ccc(N2CCN(CCn3ncc4c3nc(N)n3nc(-c5ccco5)nc43)CC2)cc1` gave a pKi of < 6.00 (ADORA2B; ligand displacement; radioligand; cell membranes).
`N=C(N)NCCC[C@H](NC(=O)[C@H](CC(=O)O)NC(=O)[C@@H](N)Cc1c[nH]c2ccccc12)C(=O)N[C@@H](Cc1ccccc1)C(=O)NCC(=O)O` gave a pEC50 of < 4.00 (Melanocortin receptor 3; reporter gene; agonist).
With `CC(C)CCCC(C)N1CCCn2c1nc1c2c(=O)n(C)c(=O)n1C` (stereo not shown) the pKi was < 5.00 (ADORA2B; ligand displacement; radioligand; cell membranes).
With `CCCCCCCC/C=C\CCCCCCCC(=O)SCCNC(=O)CCNC(=O)[C@H](O)C(C)(C)COP(=O)(O)OP(=O)(O)OC[C@H]1O[C@@H](n2cnc3c(N)ncnc32)[C@H](O)[C@@H]1OP(=O)(O)O` the pKd was 8.22 (fadR (Vibrio cholerae, UniProt Q9KQU8); binding; ITC).
`CCC(C)N1CCCn2c1nc1c2c(=O)n(C)c(=O)n1C` (stereo not shown) gave a pKi of < 5.00 (ADORA2B; ligand displacement; radioligand; cell membranes).
With `c1cncc(-c2cccc(Nc3nccc(NC4CCCCC4)n3)c2)c1` the pKd was 6.54 (Tyrosine-protein kinase JAK1, JH2 (JAK1, Homo sapiens, UniProt P23458); binding; competition with immobilised ligand).
For `CCCCN1CCC(COC(=O)c2ccc(N)c(OCF)c2)CC1`, the pKi was < 5.00 (Muscarinic acetylcholine receptor M1 (CHRM1, Homo sapiens, UniProt P11229); cell-free assay; radioligand).
`Cc1noc(C)c1-c1ccc(-c2nc3cnccn3c2NC(C)(C)C)cc1` gave a pKd of 7.02 (BRD2 BD2; cell-free assay; competition with immobilised ligand).
With `CCOc1cc(-c2nncn2C)ccc1Nc1ncc2cc(C)nc(NCC(C)(C)C)c2n1` the pKd was 6.77 (Dual serine/threonine and tyrosine protein kinase (DSTYK, Homo sapiens, UniProt Q6XUX3); binding; competition with immobilised ligand).
For `CCNC(=O)[C@H]1O[C@@H](n2cnc3c(N)nc(NN=CC4CCC=CO4)nc32)[C@H](O)[C@@H]1O` (stereo partly shown), the pEC50 was 4.76 (ADORA2B; GTPγS binding; agonist; cell membranes).
For `CCCCOc1nc(N)c2[nH]c(=O)n(CCN)c2n1`, the pEC50 was 3.90 (Toll-like receptor 7 (TLR7, Homo sapiens, UniProt Q9NYK1); reporter gene; agonist).
The pEC50 of `N=C(N)NCCC[C@H](NC(=O)[C@H](CC(=O)O)NC(=O)[C@H](Cc1c[nH]c2ccccc12)NC(=O)[C@H](CCCNC(=N)N)NC(=O)[C@H](Cc1ccccc1)NC(=O)[C@@H](N)Cc1c[nH]cn1)C(=O)N[C@@H](Cc1ccccc1)C(=O)NCC(=O)O` is reported as 5.57 (Melanocortin receptor 3; reporter gene; agonist).
For `Nc1nc2c(ncn2[C@@H]2O[C@H](COP(=O)(O)OP(=O)(O)O)[C@@H](OP(=O)(O)OP(=O)(O)O)[C@H]2O)c(=O)[nH]1`, the pKd was 5.80 (speC (Escherichia coli, UniProt P21169); binding; ITC).
`N=C(N)NCCC[C@H](NC(=O)[C@H](Cc1ccccc1)NC(=O)[C@@H](N)Cc1cnc[nH]1)C(=O)N[C@@H](Cc1c[nH]c2ccccc12)C(=O)O` has a pEC50 of < 4.00 (Melanocortin receptor 3; reporter gene; agonist).
`Cc1cc2nc3c(=O)[nH]c(=O)nc-3n(C[C@H](O)[C@H](O)[C@H](O)COP(=O)(O)OP(=O)(O)OC[C@H]3O[C@@H](n4cnc5c(N)ncnc54)[C@H](O)[C@@H]3O)c2cc1C` gave a pKd of 7.64 (Muscleblind-like protein 1 (Homo sapiens, UniProt Q9NR56); binding; lysate).
The pEC50 of `CSCC[C@H](NC(=O)[C@@H](NC(=O)[C@@H](N)Cc1ccc(O)cc1)C(C)C)C(=O)NCC(=O)N[C@@H](Cc1c[nH]cn1)C(=O)N[C@@H](Cc1ccccc1)C(=O)O` is reported as < 4.00 (Melanocortin receptor 3; reporter gene; agonist).
With `CC(C)CN1CCCn2c1nc1c2c(=O)n(C)c(=O)n1C` the pKi was < 5.00 (ADORA2B; ligand displacement; radioligand; cell membranes).
With `CSCC[C@H](NC(=O)[C@@H](NC(=O)[C@@H](N)Cc1ccc(O)cc1)C(C)C)C(=O)NCC(=O)N[C@@H](Cc1c[nH]cn1)C(=O)N[C@@H](Cc1ccccc1)C(=O)N[C@@H](CCCNC(=N)N)C(=O)N[C@@H](Cc1c[nH]c2ccccc12)C(=O)N[C@@H](CC(=O)O)C(=O)O` the pEC50 was 6.10 (Melanocortin receptor 3; reporter gene; agonist).
With `C#CCN1CCCn2c1nc1c2c(=O)n(C)c(=O)n1C` the pKi was < 5.00 (ADORA2B; ligand displacement; radioligand; cell membranes).
